Assay results published in paper PMC7825275 (Cancer chemotherapy and pharmacology, 2019).

Test system: patients with advanced solid tumors
Assay: Toxicity by grade
Format: in vivo, human
Details: first cycle including veliparib with carboplatin and paclitaxel, n=73
Outline: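 Adverse events were tabulated descriptively as maximum grade in three groups: the chemotherapy-only lead-in cycle, the first veliparib-containing cycle, and all cycles. CBC and serum chemistry including liver function tests were drawn weekly during cycles 1–2, then at the start of every cycle. Veliparib was oral, twice daily on days 1–7; carboplatin/paclitaxel were IV every 21 days.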

C[C@]1(c2nc3c(C(N)=O)cccc3[nH]2)CCCN1 [veliparib]
3 (4) number of patients (%): Allergic reaction, Any Grade | Creatinine increased, Any Grade | Creatinine increased, Grade 1 | Dizziness, Any Grade | Dizziness, Grade 1 | Dyspepsia, Any Grade | Dyspnea, Any Grade | Edema limbs, Any Grade | Edema limbs, Grade 1 | Fever, Any Grade
0 number of patients (%): Alanine aminotransferase increased, Grade 2 | Alanine aminotransferase increased, Grade 3 | Alanine aminotransferase increased, Grade 4 | Alkaline phosphatase increased, Grade 3 | Alkaline phosphatase increased, Grade 4 | Allergic reaction, Grade 2 | Allergic reaction, Grade 3 | Alopecia, Grade 3 | Alopecia, Grade 4 | Anemia, Grade 4 | Anorexia, Grade 2 | Anorexia, Grade 3 | Anorexia, Grade 4 | Anxiety, Grade 2 | Anxiety, Grade 3 | Anxiety, Grade 4 | Arthralgia, Grade 3 | Arthralgia, Grade 4 | Aspartate aminotransferase increased, Grade 2 | Aspartate aminotransferase increased, Grade 3 | Aspartate aminotransferase increased, Grade 4 | Blood bilirubin increased, Grade 2 | Blood bilirubin increased, Grade 3 | Blood bilirubin increased, Grade 4 | Bone pain, Grade 2 | Bone pain, Grade 3 | Bone pain, Grade 4 | Chills, Grade 2 | Chills, Grade 3 | Chills, Grade 4 | Constipation, Grade 3 | Constipation, Grade 4 | Cough, Grade 2 | Cough, Grade 3 | Cough, Grade 4 | Creatinine increased, Grade 2 | Creatinine increased, Grade 3 | Creatinine increased, Grade 4 | Cytokine release syndrome, Grade 1 | Cytokine release syndrome, Grade 3 | Cytokine release syndrome, Grade 4 | Dehydration, Grade 1 | Dehydration, Grade 3 | Dehydration, Grade 4 | Diarrhea, Grade 2 | Diarrhea, Grade 3 | Diarrhea, Grade 4 | Dizziness, Grade 2 | Dizziness, Grade 3 | Dizziness, Grade 4 | Dry mouth, Grade 2 | Dry mouth, Grade 3 | Dry mouth, Grade 4 | Dysesthesia, Grade 2 | Dysesthesia, Grade 3 | Dysesthesia, Grade 4 | Dysgeusia, Grade 2 | Dysgeusia, Grade 3 | Dysgeusia, Grade 4 | Dyspepsia, Grade 3 | Dyspepsia, Grade 4 | Dysphagia, Grade 2 | Dysphagia, Grade 3 | Dysphagia, Grade 4 | Dyspnea, Grade 3 | Dyspnea, Grade 4 | Edema limbs, Grade 2 | Edema limbs, Grade 3 | Edema limbs, Grade 4 | Erythema multiforme, Grade 1 | Erythema multiforme, Grade 3 | Erythema multiforme, Grade 4 | Esophagitis, Grade 2 | Esophagitis, Grade 3 | Esophagitis, Grade 4 | Fatigue, Grade 4 | Febrile neutropenia, Grade 1 | Febrile neutropenia, Grade 2 | Fever, Grade 2
17 (23) number of patients (%): Alopecia, Any Grade
67 (92) number of patients (%): Any adverse event, Any Grade
57 (78) number of patients (%): Any adverse event, Grade 1
2 (3) number of patients (%): Alanine aminotransferase increased, Any Grade | Alanine aminotransferase increased, Grade 1 | Alkaline phosphatase increased, Any Grade | Allergic reaction, Grade 1 | Anemia, Grade 3 | Aspartate aminotransferase increased, Any Grade | Aspartate aminotransferase increased, Grade 1 | Constipation, Grade 2 | Cough, Any Grade | Cough, Grade 1 | Dry mouth, Any Grade | Dry mouth, Grade 1 | Dysgeusia, Any Grade | Dysgeusia, Grade 1 | Dyspepsia, Grade 1 | Dysphagia, Any Grade | Dysphagia, Grade 1 | Dyspnea, Grade 1 | Febrile neutropenia, Grade 4 | Fever, Grade 1
18 (24) number of patients (%): Fatigue, Grade 1
6 (8) number of patients (%): Arthralgia, Any Grade | Constipation, Any Grade
18 (25) number of patients (%): Anemia, Grade 2
34 (47) number of patients (%): Any adverse event, Grade 3
24 (33) number of patients (%): Anemia, Any Grade
26 (36) number of patients (%): Any adverse event, Grade 4
5 (7) number of patients (%): Arthralgia, Grade 1 | Diarrhea, Any Grade | Diarrhea, Grade 1 | Fatigue, Grade 2 | Febrile neutropenia, Any Grade
13 (18) number of patients (%): Alopecia, Grade 1
1 (1) number of patients (%): Alkaline phosphatase increased, Grade 1 | Alkaline phosphatase increased, Grade 2 | Allergic reaction, Grade 4 | Anxiety, Any Grade | Anxiety, Grade 1 | Arthralgia, Grade 2 | Blood bilirubin increased, Any Grade | Blood bilirubin increased, Grade 1 | Bone pain, Any Grade | Bone pain, Grade 1 | Chills, Any Grade | Chills, Grade 1 | Cytokine release syndrome, Any Grade | Cytokine release syndrome, Grade 2 | Dehydration, Any Grade | Dehydration, Grade 2 | Dysesthesia, Any Grade | Dysesthesia, Grade 1 | Dyspepsia, Grade 2 | Dyspnea, Grade 2 | Erythema multiforme, Any Grade | Erythema multiforme, Grade 2 | Esophagitis, Any Grade | Esophagitis, Grade 1 | Fever, Grade 3
3(4) number of patients (%): Febrile neutropenia, Grade 3
46 (63) number of patients (%): Any adverse event, Grade 2
27 (37) number of patients (%): Fatigue, Any Grade
4 (5) number of patients (%): Alopecia, Grade 2 | Anemia, Grade 1 | Anorexia, Any Grade | Anorexia, Grade 1 | Constipation, Grade 1 | Fatigue, Grade 3
